# Measured values as given in ChEMBL document CHEMBL1152869, “An inhibitor of FtsZ with potent and selective anti-staphylococcal activity” (Science, 2008).
# Calls of active or inactive are those of the source. No cut-off for these calls is given here.
# Legend:
# Staphylococcus aureus [1] = experiment: Antibacterial activity against Staphylococcus aureus Smith ATCC 19636 in sc dosed CD1 mouse septicemia model assessed as survival after 7 days; format: functional
# Procedure, shortened: (§1)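 At 1 h post-infection they received a single SC or IV dose of 3, 10 or 30 mg/kg. Controls were vehicle only and vancomycin 3 mg/kg by the same route. Mortality was recorded daily for 7 days, and ED50 was derived from dose-dependent survival.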
# Streptococcus pneumoniae = experiment: Antibacterial activity against Streptococcus pneumoniae by broth microdilution method; format: functional
# Staphylococcus aureus [2] = experiment: Antibacterial activity against Staphylococcus aureus bearing FtsZ G193D mutant by broth microdilution method; format: functional
# Staphylococcus aureus [3] = experiment: Antibacterial activity against multidrug-resistant Staphylococcus aureus by broth microdilution method; format: functional
# [4] = tested on: Staphylococcus haemolyticus; experiment: Antibacterial activity against Staphylococcus haemolyticus by broth microdilution method; format: functional
# Staphylococcus aureus [5] = experiment: Antibacterial activity against Staphylococcus aureus by broth microdilution method; format: functional
# Staphylococcus aureus [6] = experiment: Antibacterial activity against Staphylococcus aureus bearing FtsZ N263K mutant by broth microdilution method; format: functional
# HepG2 = experiment: Cytotoxicity against human HepG2 cells; format: cell-based
# Bacillus subtilis [7] = experiment: Antibacterial activity against Bacillus subtilis bearing FtsZ A47P mutant by broth microdilution method; format: functional
# Bacillus subtilis [8] = experiment: Antibacterial activity against Bacillus subtilis bearing FtsZ V307H mutant by broth microdilution method; format: functional
# Bos taurus [9] = species: Bos taurus; experiment: Enhancement of bovine brain tubulin polymerization at 64 ug/ml
# [10] = tested on: Staphylococcus saprophyticus; experiment: Antibacterial activity against Staphylococcus saprophyticus by broth microdilution method; format: functional
# [11] = tested on: Staphylococcus epidermidis; experiment: Antibacterial activity against Staphylococcus epidermidis by broth microdilution method; format: functional
# Staphylococcus aureus [12] = experiment: Antibacterial activity against Staphylococcus aureus bearing FtsZ G196A mutant by broth microdilution method; format: functional
# Pseudomonas aeruginosa = experiment: Antibacterial activity against Pseudomonas aeruginosa by broth microdilution method; format: functional
# Bacillus subtilis [13] = experiment: Inhibition of cell division in Bacillus subtilis 168 assessed as elongation of cells at 2 ug/ml by phase contrast microscopy; format: functional, organism-based; conditions: subsp. subtilis str. 168
# Procedure, shortened: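 B. subtilis 168 cells grown with or without compound at 2 μg/ml; cell morphology examined by phase-contrast microscopy.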
# Enterococcus faecalis = experiment: Antibacterial activity against Enterococcus faecalis by broth microdilution method; format: functional
# [14] = tested on: Staphylococcus lugdunensis; experiment: Antibacterial activity against Staphylococcus lugdunensis by broth microdilution method; format: functional
# Staphylococcus hominis = experiment: Antibacterial activity against Staphylococcus hominis by broth microdilution method; format: functional
# Staphylococcus warneri = experiment: Antibacterial activity against Staphylococcus warneri by broth microdilution method; format: functional
# Staphylococcus aureus [15] = experiment: Bactericidal activity against Staphylococcus aureus ATCC 29213 assessed as reduction in cell viability at 2 ug/ml within 24 hrs by serial dilution method
# Staphylococcus aureus [16] = experiment: Inhibition of cell division in Staphylococcus aureus ATCC 29213 assessed as enlargement of cells at 2 ug/ml by phase contrast microscopy; format: functional, organism-based
# Procedure, shortened: (§2)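 S. aureus ATCC 29213 cells grown with or without compound at 2 μg/ml; cell morphology examined by phase-contrast microscopy.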
# [17] = biological target: T1, Cell division protein FtsZ (Staphylococcus aureus) (UniProt P0A031); experiment: (§3) Inhibition of Staphylococcus aureus FtsZ GTPase activity
# T1 sequence (whole entry): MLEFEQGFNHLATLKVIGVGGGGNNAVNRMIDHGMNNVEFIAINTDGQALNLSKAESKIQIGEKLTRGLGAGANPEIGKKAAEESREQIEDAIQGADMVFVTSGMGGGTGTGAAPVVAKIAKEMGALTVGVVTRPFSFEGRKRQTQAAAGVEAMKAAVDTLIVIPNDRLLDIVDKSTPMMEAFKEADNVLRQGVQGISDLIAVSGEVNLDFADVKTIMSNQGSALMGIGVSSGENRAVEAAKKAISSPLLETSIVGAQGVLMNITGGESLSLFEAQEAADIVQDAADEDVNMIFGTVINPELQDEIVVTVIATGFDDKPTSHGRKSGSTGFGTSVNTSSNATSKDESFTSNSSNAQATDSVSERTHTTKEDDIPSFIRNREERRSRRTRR
# Procedure, shortened: (§4)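 S. aureus FtsZ cloned, overexpressed and purified; in vitro GTPase activity measured across a compound concentration series; IC50 derived from concentration-dependent inhibition.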
# [18] = biological target: T2, Cell division protein FtsZ (Staphylococcus aureus, UniProt P0A031); experiment: as §3; procedure, shortened: as §4
# T2 sequence (P0A031 whole entry): T1 sequence (whole entry)
# Saccharomyces cerevisiae = experiment: Antifungal activity against Saccharomyces cerevisiae by broth microdilution method; format: functional
# Staphylococcus aureus [19] = experiment: Bactericidal activity against Staphylococcus aureus ATCC 29213 assessed as logarithmic reduction in viable cell numbers at >= MIC after 24 hrs; format: functional
# Staphylococcus aureus [20] = experiment: Antibacterial activity against Staphylococcus aureus Smith ATCC 19636 in iv dosed CD1 mouse septicemia model assessed as survival after 7 days; format: functional; procedure, shortened: as §1
# Staphylococcus aureus [21] = experiment: Antibacterial activity against Staphylococcus aureus Smith ATCC 19636 in CD1 mouse septicemia model assessed as survival at 30 mg/kg, sc after 7 days relative to control; format: functional; conditions: 168 h, route subcutaneous; procedure, shortened: as §1
# Staphylococcus aureus [22] = experiment: Antibacterial activity against Staphylococcus aureus bearing FtsZ V214F mutant by broth microdilution method; format: functional
# Staphylococcus aureus [23] = experiment: Antibacterial activity against Staphylococcus aureus Smith ATCC 19636 in ip dosed CD1 mouse septicemia model assessed as survival administered 1 hr postinfection measured after 7 days; format: functional
# [24] = biological target: T3, Cell division protein FtsZ (Bacillus subtilis (strain 168)) (UniProt P17865); experiment: Inhibition of GFP-FtsZ localization in Bacillus subtilis 2020 assessed as protein mislocalization to assemble into cytokinetic ring at 8 ug/ml by florescence microscopy
# T3 sequence (whole entry): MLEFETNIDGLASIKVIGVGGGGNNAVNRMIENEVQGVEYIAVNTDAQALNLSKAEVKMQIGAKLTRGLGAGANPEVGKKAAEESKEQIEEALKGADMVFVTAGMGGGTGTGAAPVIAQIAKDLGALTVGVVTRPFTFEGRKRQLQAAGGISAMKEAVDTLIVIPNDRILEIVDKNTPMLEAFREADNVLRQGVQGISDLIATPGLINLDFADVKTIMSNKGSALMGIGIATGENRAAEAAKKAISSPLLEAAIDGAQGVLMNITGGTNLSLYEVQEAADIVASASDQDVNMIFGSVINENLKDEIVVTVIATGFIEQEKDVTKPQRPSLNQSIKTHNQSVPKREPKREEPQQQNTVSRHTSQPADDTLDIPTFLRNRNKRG
# Procedure, shortened: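 B. subtilis 2020 carrying gfp-ftsZ cultured with or without compound at 8 μg/ml; FtsZ localization visualized by fluorescence microscopy.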
# Staphylococcus aureus [25] = experiment: Antibacterial activity against Staphylococcus aureus bearing FtsZ G266S mutant by broth microdilution method; format: functional
# Bos taurus [26] = species: Bos taurus; experiment: Inhibition of bovine brain tubulin polymerization at 64 ug/ml
# Staphylococcus aureus [27] = experiment: Inhibition of cell division in Staphylococcus aureus ATCC 29213 assessed as enlargement of cells at 2 ug/ml within 2 hrs by phase contrast microscopy; format: functional, organism-based; procedure, shortened: as §2
# Staphylococcus aureus [28] = experiment: Antibacterial activity against Staphylococcus aureus bearing FtsZ R191P mutant by broth microdilution method; format: functional
# Bacillus subtilis [29] = experiment: Antibacterial activity against Bacillus subtilis by broth microdilution method; format: functional
# Bacillus subtilis [30] = experiment: Antibacterial activity against Bacillus subtilis bearing FtsZ V307R mutant by broth microdilution method; format: functional
# Haemophilus influenzae = experiment: Antibacterial activity against Haemophilus influenzae by broth microdilution method; format: functional
# Bacillus subtilis [31] = experiment: Antibacterial activity against Bacillus subtilis bearing FtsZ G196A mutant by broth microdilution method; format: functional
# Escherichia coli = experiment: Antibacterial activity against Escherichia coli by broth microdilution method; format: functional
# Staphylococcus aureus [32] = experiment: Antibacterial activity against Staphylococcus aureus Smith ATCC 19636 in CD1 mouse septicemia model assessed as survival at 30 mg/kg, iv after 7 days relative to control; format: functional; conditions: 168 h; procedure, shortened: as §1
# Staphylococcus aureus [33] = experiment: Antibacterial activity against methicillin-resistant Staphylococcus aureus by broth microdilution method; format: functional
# Bacillus subtilis [34] = experiment: Inhibition of cell division in Bacillus subtilis 168 at 50 uM by phase contrast microscopy; format: functional, organism-based; conditions: subsp. subtilis str. 168
# Bos taurus [35] = species: Bos taurus; experiment: Enhancement of bovine brain tubulin polymerization at 25 uM
compound,measurement,setting,value
NC(=O)c1c(F)ccc(OCc2nc3cc(Cl)cnc3s2)c1F,Activity,Staphylococcus aureus [1],Dose-dependent effect
same,ED50,Staphylococcus aureus [1]; 168 h,7.3 mg/kg
same,MIC,Streptococcus pneumoniae,> 64 µg/mL
same,MIC,Staphylococcus aureus [2],> 512 µg/mL
same,MIC,Staphylococcus aureus [3],1 µg/mL
same,MIC,[4],0.5 µg/mL
same,MIC,Staphylococcus aureus [5],1 µg/mL
same,MIC,Staphylococcus aureus [6],> 512 µg/mL
same,IC50,HepG2,> 64 µg/mL
same,MIC,Bacillus subtilis [7],1 µg/mL
same,MIC,Bacillus subtilis [8],2 µg/mL
same,Activity,Bos taurus [9],inactive
same,MIC,[10],1 µg/mL
same,MIC,[11],1 µg/mL
same,MIC,Staphylococcus aureus [12],> 512 µg/mL
same,MIC,Pseudomonas aeruginosa,> 64 µg/mL
same,Activity,Bacillus subtilis [13],Active
same,MIC,Enterococcus faecalis,> 64 µg/mL
same,MIC,[14],1 µg/mL
same,MIC,Staphylococcus hominis,1 µg/mL
same,MIC,Staphylococcus warneri,1 µg/mL
same,Activity,Staphylococcus aureus [15],Active
same,Activity,Staphylococcus aureus [16],Active
same,Activity,[17],Dose-dependent effect
same,IC50,[18],155 nM
same,MIC,Saccharomyces cerevisiae,> 64 µg/mL
same,Activity,Staphylococcus aureus [19],>3
same,Activity,Staphylococcus aureus [20],Dose-dependent effect
same,ED50,Staphylococcus aureus [20]; 168 h,10.2 mg/kg
same,survival at 30 mg/kg,Staphylococcus aureus [21],100%
same,MIC,Staphylococcus aureus [22],> 512 µg/mL
same,ED50,Staphylococcus aureus [23],3.1 mg/kg
same,Activity,[24],Active
same,MIC,Staphylococcus aureus [25],> 512 µg/mL
same,Activity,Bos taurus [26],inactive
same,Activity,Staphylococcus aureus [27],Active
same,MIC,Staphylococcus aureus [28],> 512 µg/mL
same,MIC,Bacillus subtilis [29],0.5 µg/mL
same,MIC,Bacillus subtilis [30],8 µg/mL
same,MIC,Haemophilus influenzae,> 64 µg/mL
same,MIC,Bacillus subtilis [31],> 64 µg/mL
same,MIC,Escherichia coli,> 64 µg/mL
same,survival at 30 mg/kg,Staphylococcus aureus [32],100%
same,MIC,Staphylococcus aureus [33],1 µg/mL
CC(=O)O[C@H]1C(=O)[C@@]2(C)[C@H]([C@H](OC(=O)c3ccccc3)[C@]3(O)C[C@H](OC(=O)[C@H](O)[C@@H](NC(=O)c4ccccc4)c4ccccc4)C(C)=C1C3(C)C)[C@]1(OC(C)=O)CO[C@@H]1C[C@@H]2O,Activity,Bacillus subtilis [34],inactive
same,Activity,Bos taurus [35],Active
COc1cccc(C(N)=O)c1,MIC,Staphylococcus aureus [5],2050 µg/mL
same,MIC,Bacillus subtilis [7],> 8190 µg/mL
same,MIC,Bacillus subtilis [8],4100 µg/mL
same,MIC,Bacillus subtilis [29],2050 µg/mL
same,MIC,Bacillus subtilis [30],> 8190 µg/mL
same,MIC,Bacillus subtilis [31],1020 µg/mL
